Measurements reported in article PMC4433557 (ACS chemical biology, 2015).
Where a SMILES comes first, the peptide text is derived from it. Where no end group is shown, it is not given here. [ ]: non-standard residue; d: D form. Phe(4-F) = N[C@@H](Cc1ccc(F)cc1)C(=O)O; pS = N[C@@H](COP(=O)(O)O)C(=O)O; βAla = NCCC(=O)O

Assays:
[1] = tested on: phospho-CtIP and BRCA1 (BRCT)2; assay: pull down-western of phospho-CtIP-myc from cell lysates with BRCA1; format: binding; conditions: synthesized peptide, increasing concentrations
BRCA1 (BRCT)2 = BRCA1 (BRCT)2 (Homo sapiens, UniProt P38398); assay: isothermal titration calorimetry with TR-; format: binding; conditions: ITC
[2] = target: BRCA1 (BRCT)2 (thioredoxin-(BRCT)2 fusion) (Homo sapiens, UniProt P38398); assay: competition fluorescence polarization assay against FAM-β-A-pSPTF-NH2; format: binding
Summary of the method: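 Competition fluorescence polarization: 20 nM FAM-β-A-pSPTF tracer plus 2.7 μM thioredoxin-(BRCT)2 fusion, titrated with variable concentrations of test peptide. IC50 obtained by fitting a four-parameter logistic equation.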

[3] = target: BACH1-derived tetrapeptide (Homo sapiens) (UniProt Q9BX63); conditions: cited from earlier work
BACH1-derived tetrapeptide (Homo sapiens), sequence (Q9BX63 whole entry, looked up, tested part not stated): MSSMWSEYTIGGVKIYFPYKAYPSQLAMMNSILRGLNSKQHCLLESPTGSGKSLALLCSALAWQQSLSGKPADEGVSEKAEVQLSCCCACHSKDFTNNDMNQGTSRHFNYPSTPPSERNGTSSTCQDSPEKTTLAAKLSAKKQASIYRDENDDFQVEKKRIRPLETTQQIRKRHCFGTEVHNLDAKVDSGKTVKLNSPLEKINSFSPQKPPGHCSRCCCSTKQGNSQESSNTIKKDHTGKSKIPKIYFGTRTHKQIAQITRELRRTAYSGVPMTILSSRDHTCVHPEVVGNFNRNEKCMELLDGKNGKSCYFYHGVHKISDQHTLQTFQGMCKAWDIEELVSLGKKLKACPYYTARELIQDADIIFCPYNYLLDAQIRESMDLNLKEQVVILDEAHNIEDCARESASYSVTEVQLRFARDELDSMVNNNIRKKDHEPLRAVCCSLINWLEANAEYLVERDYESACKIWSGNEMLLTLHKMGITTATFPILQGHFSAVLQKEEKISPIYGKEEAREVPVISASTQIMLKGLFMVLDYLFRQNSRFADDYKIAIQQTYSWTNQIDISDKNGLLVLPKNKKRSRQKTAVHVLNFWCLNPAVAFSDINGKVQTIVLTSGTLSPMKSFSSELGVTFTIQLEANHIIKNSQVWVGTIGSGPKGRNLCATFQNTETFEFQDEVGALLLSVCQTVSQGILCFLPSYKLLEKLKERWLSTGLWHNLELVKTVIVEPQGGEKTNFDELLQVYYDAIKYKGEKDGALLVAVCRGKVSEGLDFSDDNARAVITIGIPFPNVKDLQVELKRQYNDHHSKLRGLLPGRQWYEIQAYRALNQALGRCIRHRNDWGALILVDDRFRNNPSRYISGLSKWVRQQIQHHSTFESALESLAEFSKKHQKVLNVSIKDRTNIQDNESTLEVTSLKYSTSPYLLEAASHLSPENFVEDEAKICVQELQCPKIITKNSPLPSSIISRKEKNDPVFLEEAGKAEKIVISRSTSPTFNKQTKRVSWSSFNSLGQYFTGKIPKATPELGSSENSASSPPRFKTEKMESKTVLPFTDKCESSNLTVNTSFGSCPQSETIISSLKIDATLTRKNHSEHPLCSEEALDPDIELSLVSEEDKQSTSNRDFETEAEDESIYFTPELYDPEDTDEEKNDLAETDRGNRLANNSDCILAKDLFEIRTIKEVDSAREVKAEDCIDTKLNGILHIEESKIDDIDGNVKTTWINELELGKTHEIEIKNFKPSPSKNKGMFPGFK

GST-BRCA1 (BRCT)2 E1698A = assay: fluorescence polarization binding to GST-BRCA1; parameters: species or system human; conditions: FP; FITC-BACH1 peptide
Summary of the method: (§1)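 Direct fluorescence polarization of GST-BRCA1 (BRCT)2 point mutants and wild type, using either the labelled BACH1 phosphopeptide (FITC-[…]-NH2) or FAM-β-Ala-labelled test peptide as probe. KD for each mutant was determined by FP, then normalized to the wild-type GST-(BRCT)2 KD.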

GST-BRCA1 (BRCT)2 N1774A = assay: fluorescence polarization binding to GST-BRCA1; parameters: species or system human; conditions: FP; FITC-BACH1 peptide
Summary of the method: as §1

GST-BRCA1 (BRCT)2 S1655A = assay: fluorescence polarization binding to GST-BRCA1; parameters: species or system human; conditions: FP; fluorescent peptides FAM-β-Ala-8.6 or FITC-BACH1 peptide
Summary of the method: as §1

GST-BRCA1 (BRCT)2 K1702M = assay: fluorescence polarization binding to GST-BRCA1; parameters: species or system human; conditions: FP; FITC-BACH1 peptide
Summary of the method: as §1

[4] = target: thioredoxin-(BRCT)2 fusion (human) (UniProt P38398); assay: fluorescence polarisation
[5] = target: thioredoxin-(BRCT)2 fusion (human) (UniProt P38398); assay: ITC
[6] = target: GST-BRCA1 (BRCT)2 K1702M (human) (UniProt P38398); assay: fluorescence polarisation

With “8.6 Nat: peptide 8.6 with the two 4FPhe substituted with Phe (MCTIDFDEYRFRKT)” the “blocking of binding of phospho-CtIP and BRCA1 in cell lysates” value [1] was “able to block the binding” and the “binding after substitution of the two 4FPhe with Phe” value (BRCA1 (BRCT)2) was “did not significantly abrogate binding”.

With “8.6E8pS: mutant of peptide 8.6 containing the Glu to pSer mutation (MCTID[Phe(4-F)]D[pS]YR[Phe(4-F)]RKT)” the “fold lower KD than peptide 8.6” value (BRCA1 (BRCT)2; 25 °C, pH 7.4, TR-(BRCT)2 20 uM, peptide 214 μM) was 10 fold.

`CC[C@H](C)[C@H](NC(=O)[C@H](Cc1ccc(F)cc1)NC(=O)[C@H](CC(=O)O)NC(=O)[C@H](CC(N)=O)NC(=O)[C@H](CS)NC(=O)[C@H](CCSC)NC(C)=O)C(=O)N[C@@H](Cc1ccc(F)cc1)C(=O)N[C@@H](CCCNC(=N)N)C(=O)N[C@@H](CCCNC(=N)N)C(=O)N[C@@H](CO)C(=O)N[C@H](C(=O)N[C@@H](Cc1ccc(F)cc1)C(=O)N[C@@H](CCCNC(=N)N)C(=O)N[C@@H](C)C(N)=O)[C@@H](C)O` [8.1] (Ac-MCND[Phe(4-F)]I[Phe(4-F)]RRST[Phe(4-F)]RA-NH2) showed an IC50 [2] of 24 ± 2 µM.

In the case of `CC[C@H](C)[C@H](NC(=O)[C@H](Cc1ccc(F)cc1)NC(=O)[C@H](CC(=O)O)NC(=O)[C@H](CO)NC(=O)[C@H](CS)NC(=O)[C@H](CCSC)NC(C)=O)C(=O)N[C@@H](Cc1ccc(F)cc1)C(=O)N[C@@H](CO)C(=O)N[C@@H](CCCNC(=N)N)C(=O)N[C@@H](CCCNC(=N)N)C(=O)N[C@H](C(=O)N[C@@H](Cc1ccc(O)cc1)C(=O)N[C@H](C(=O)N[C@@H](Cc1ccc(F)cc1)C(N)=O)[C@@H](C)O)[C@@H](C)O` [8.2] (Ac-MCSD[Phe(4-F)]I[Phe(4-F)]SRRTYT[Phe(4-F)]-NH2), the IC50 [2] is reported as 49 ± 5 µM.

`CSCC[C@H](NC(C)=O)C(=O)N[C@@H](CS)C(=O)N[C@@H](Cc1ccc(O)cc1)C(=O)N[C@@H](CC(=O)O)C(=O)N[C@@H](Cc1ccc(F)cc1)C(=O)N[C@@H](CC(=O)O)C(=O)N[C@H](C(=O)N[C@H](C(=O)N[C@@H](CC(N)=O)C(=O)N[C@@H](CC(=O)O)C(=O)N[C@@H](Cc1c[nH]cn1)C(=O)N[C@H](C(=O)N[C@@H](Cc1ccc(F)cc1)C(N)=O)[C@@H](C)O)[C@@H](C)O)[C@@H](C)O` [8.5] (HELM PEPTIDE1{[ac].M.C.Y.D.[O=C([C@H](Cc1ccc(F)cc1)N[*:1])[*:2]].D.T.T.N.D.H.T.[O=C([C@H](Cc1ccc(F)cc1)N[*:1])[*:2]].[am]}$$$$V2.0) gave an IC50 [2] of 26 ± 2 µM.

For BRCA1 BRCT2 (from UniProt P38398), the Kd [3] is given as 190 nM.

With FITC-SRSTpSTPFNK-NH2 [pSer peptide] the “change in affinity, E1698A versus wild type” value (GST-BRCA1 (BRCT)2 E1698A) was “no significant change in affinity”, the “change in affinity, N1774A versus wild type” value (GST-BRCA1 (BRCT)2 N1774A) was “no significant change in affinity” and the “binding to S1655A mutant versus wild type” value (GST-BRCA1 (BRCT)2 S1655A) was “completely abolished recognition”. The “binding to K1702M mutant versus wild type” value (GST-BRCA1 (BRCT)2 K1702M) was “completely abolished recognition”.

In the case of “Y9A: Tyr to Ala mutant of peptide 8.6 (MCTID[Phe(4-F)]DEAR[Phe(4-F)]RKT)”, the “competitive binding of alanine mutant relative to wild-type 8.6” value ([2]; competition FP, TR-BRCA1 (BRCT)2 2.5 μM, FAM-β-Ala-pSPTF-NH2 20 nM) is reported as “competed more effectively for binding than the wild-type 8.6”.

B1: peptide 8.6 (peptide)
peptide: MCTIDFDEYRFRKT
HELM: PEPTIDE1{[ac].M.C.T.I.D.[O=C([C@H](Cc1ccc(F)cc1)N[*:1])[*:2]].D.E.Y.R.[O=C([C@H](Cc1ccc(F)cc1)N[*:1])[*:2]].R.K.T.[am]}$$$$V2.0
SMILES: CC[C@H](C)[C@H](NC(=O)[C@@H](NC(=O)[C@H](CS)NC(=O)[C@H](CCSC)NC(C)=O)[C@@H](C)O)C(=O)N[C@@H](CC(=O)O)C(=O)N[C@@H](Cc1ccc(F)cc1)C(=O)N[C@@H](CC(=O)O)C(=O)N[C@@H](CCC(=O)O)C(=O)N[C@@H](Cc1ccc(O)cc1)C(=O)N[C@@H](CCCNC(=N)N)C(=O)N[C@@H](Cc1ccc(F)cc1)C(=O)N[C@@H](CCCNC(=N)N)C(=O)N[C@@H](CCCCN)C(=O)N[C@H](C(N)=O)[C@@H](C)O
Molecule B1 has an IC50 [4] of 10 µM, a Kd [5] of 3.7 µM and a dH (printed as a magnitude; the paper calls it negative) [5] of 24.6 kcal/mol.

B2: peptide 8.6E8pS (peptide)
peptide: MCTID[Phe(4-F)]D[pS]YR[Phe(4-F)]RKT
With B2 the fold lower KD than peptide 8.6 [5] was 10 fold.

B3: FAM-β-Ala-…-NH2 (peptide)
peptide: {FAM-βAla}-MCTIDFDEYRFRKT-NH2
B3 showed a fold reduction in binding against wild-type GST-BRCA1 (BRCT)2 [6] of 6 fold.
